≈ marks a conversion by molar mass, not a printed value. Calls of active or inactive are those of the source. The calls are words filed in the database; no cut-off is given here.
Assays:
Staphylococcus aureus [1] = assay: Inhibition of DNA synthesis in Staphylococcus aureus assessed as reduction in [3H]-thymidine incorporation at 3.5 to 5 uM measured after 30 mins by scintillation counting analysis; type: functional, organism-based
Method in brief: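 Log-phase S. aureus (10^5–10^6 CFU/mL) incubated with 3.5 or 5 µM, then pulsed 30 min with 3H-thymidine (1 µCi/well); cells harvested and counted by liquid scintillation. 5-fluorouracil (2 µM) as positive control.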

Escherichia coli = assay: Antibacterial activity against Escherichia coli MTCC1916 by broth microdilution assay; type: functional
Method in brief: (§1)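 Broth microdilution per CLSI; 5×10^5 cfu/mL bacteria in LB broth; compounds from DMSO stocks, final DMSO under 0.6%, with DMSO control. Plates incubated at the strain's recommended growth temperature and time; growth read as OD600.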

Staphylococcus aureus [2] = assay: Disruption of cell membrane in Staphylococcus aureus assessed as accumulation of propidium iodide negative cells at 5 uM by flow cytometric analysis (reference value: 98.2%); type: functional
Staphylococcus aureus [3] = assay: Induction of morphological changes in Staphylococcus aureus assessed as changed population at 5 uM measured after 2 hrs by flow cytometric analysis (reference value: 5.71%); type: functional
[4] = Binding affinity to pCDNA 3.1 (unknown origin) assessed as DNA unwinding effect at 2:1 to 4:1 compound to DNA ratio measured after 16 hrs by EtBr staining agarose gel shift assay
Method in brief: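 pcDNA3.1 plasmid was grown in E. coli DH5α and used at 40 µM in 50 mM NaP, pH 7, with 10 mM NaCl. Mixed with compound at set [compound]:[DNA bp] ratios and held 16 h at 37 °C. Run on 1% agarose at 50 V for about 3 h, then stained with EtBr (1 µg/mL) for 5 min.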

Staphylococcus aureus [5] = assay: Induction of morphological changes in Staphylococcus aureus assessed as increase in changed population measured after 2 hrs by flow cytometric analysis; type: functional, organism-based
DNA [6] = assay: Binding affinity to Staphylococcus aureus DNA assessed as change in B-DNA structure by circular dichroism method; type: nucleic-acid assay
Method in brief: (§2)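 Genomic DNA isolated from overnight cultures of each strain. Titrated with compound from 15 to 60 µM in a 10 mm quartz cuvette. CD spectra recorded from 230 to 500 nm at 100 nm/min; ellipticity followed at 320 nm.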

DNA [7] = assay: Binding affinity to Staphylococcus aureus DNA assessed as induction of structural changes by EtBr staining based agarose gel shift assay; type: nucleic-acid assay
Method in brief: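 S. aureus genomic DNA incubated with compound at stated [compound]:[DNA bp] ratios, 16 h at 37 °C, in NaP buffer pH 7 with 10 mM NaCl. Run on agarose gel, stained with EtBr (1 µg/mL) and classed as supercoiled, structurally altered or condensed.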

Staphylococcus aureus [8] = assay: Induction of morphological changes in Staphylococcus aureus assessed as unchanged population at 5 uM measured after 2 hrs by flow cytometric analysis (reference value: 90.4%); type: functional
Staphylococcus aureus [9] = assay: Antibacterial activity against Staphylococcus aureus MTCC737 measured after 6 hrs by broth microdilution assay; type: functional; conditions: MTCC737, 6 h; method in brief: as §1
DNA [10] = assay: Induction of DNA condensation in Staphylococcus aureus assessed as nucleoid shrinkage at 10 uM after 1 hr by DAPI staining-based confocal laser scanning fluorescence microscopic analysis; type: nucleic-acid assay
Method in brief: (§3)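 S. aureus grown 6 h at 37 °C, washed into PBS and exposed to 10 µM compound or 0.5% DMSO for 1 h at 37 °C with shaking. Fixed in paraformaldehyde for 30 min at 4 °C, then DAPI-stained for 5 min. Nucleoid and cell areas measured from phase contrast/DAPI images; N/C ratio from 35 cells over three independent experiments, mean ± SD.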

DNA [11] = assay: Binding affinity to Escherichia coli pBR322 DNA assessed as DNA unwinding at 0.5:1 to 1.5:1 compound to DNA ratio by atomic force microscopic analysis; type: nucleic-acid assay
Method in brief: (§4)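 Supercoiled pBR322 plasmid treated with compound at [compound]:[DNA bp] ratios of 0.5:1, 1:1, 1.5:1, 2:1 and 3:1. Imaged by atomic force microscopy, with DNA height measured and compared against untreated plasmid.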

Staphylococcus aureus [12] = assay: Induction of morphological changes in Staphylococcus aureus assessed as unchanged population at 7.5 uM measured after 2 hrs by flow cytometric analysis (reference value: 90.4%); type: functional
Staphylococcus aureus [13] = assay: Induction of morphological changes in Staphylococcus aureus assessed as changed population at 7.5 uM measured after 2 hrs by flow cytometric analysis (reference value: 5.71%); type: functional
[14] = system: Poly(dA-dT)oligonucleotide; assay: Binding affinity to poly(dA-dT) DNA (unknown origin) assessed as appearance of induced CD up to 6:1 compound to DNA ratio by circular dichroism method; type: nucleic-acid assay
Method in brief: (§5)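 Poly(dA-dT)·poly(dA-dT) or poly(dG-dC)·poly(dG-dC) held at 10 µM. Titrated with compound from 20 to 60 µM and followed by circular dichroism for change in the B-DNA band and appearance of induced CD.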

DNA [15] = assay: Induction of DNA condensation in Staphylococcus aureus assessed as decrease in nucleoid area at 10 uM after 1 hr by DAPI staining-based confocal laser scanning fluorescence microscopic analysis relative to control; type: nucleic-acid assay; parameters: scale not given: the % may be the effect or the level left; method in brief: as §3
[16] = system: Pseudarthrobacter chlorophenolicus; assay: Binding affinity to Arthrobacter chlorophenolicus DNA assessed as change in B-DNA structure by circular dichroism method; method in brief: as §2
DNA [17] = assay: Binding affinity to Escherichia coli pBR322 DNA assessed as height of DNA at 0.5:1 to 3:1 compound to DNA ratio by atomic force microscopic analysis; type: nucleic-acid assay; method in brief: as §4
HEK293 [18] = assay: Induction of morphological changes in HEK293 cells at 5 uM by propidium iodide staining based assay; type: cell-based; conditions: human, hek293, 5 µM
HEK293 [19] = assay: Induction of DNA damage in HEK293 cells at 15 uM by TUNEL staining based confocal laser scanning fluorescence microscopic analysis; type: cell-based; conditions: human, hek293, 15 µM
Method in brief: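 TUNEL in HEK 293 cells treated with 15 µM or 0.5% DMSO control; TdT incorporation of fluorescent nucleotides at strand-break 3′-OH ends, confocal imaging at 60X.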

DNA [20] = assay: Binding affinity to Staphylococcus aureus DNA assessed as relaxation of DNA strand at 1:1 compound to DNA ratio by atomic force microscopic analysis; type: nucleic-acid assay
Method in brief: (§6)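 Isolated S. aureus genomic DNA (2.8 Mbp) treated with compound at increasing [compound]:[DNA bp] ratios, up to 3:1. Imaged by atomic force microscopy against untreated DNA.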

DNA [21] = assay: Inhibition of ethidium bromide binding to Staphylococcus aureus DNA by fluorescence assay; type: nucleic-acid assay
Method in brief: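 Fluorescence intercalator displacement: S. aureus genomic DNA 10 µM plus EtBr 5 µM in 10 mM NaP pH 7, 10 mM NaCl, 1% DMSO, at 25 and 37 °C; titrated with 2.5–100 µM compound. Excitation 480 nm, emission 520–700 nm, inner-filter corrected, triplicates; Stern–Volmer analysis, F0/F = 1 + Ksv[Q].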

[22] = system: Poly(dG-dC)oligonucleotide; assay: Binding affinity to poly(dG-dC) DNA (unknown origin) assessed as change in B-DNA structure by circular dichroism method; type: nucleic-acid assay; method in brief: as §5
DNA [23] = assay: Binding affinity to Staphylococcus aureus DNA assessed as formation of DNA superstructure at 1:1 to 3:1 compound to DNA ratio by atomic force microscopic analysis; type: nucleic-acid assay; method in brief: as §6

- MIC (Escherichia coli): 3.36 µg/mL (≈ 7.49 µM)
- Activity [4]: Active
- Activity (DNA [6]): Dose-dependent effect
- Activity (DNA [7]): Dose-dependent effect
- MIC (Staphylococcus aureus [9]): 1.79 µg/mL (≈ 3.99 µM)
- Activity (DNA [10]): Active
- Activity (DNA [11]): Active
- Activity [14]: inactive
- Activity (DNA [15]): 30%
- Activity [16]: Dose-dependent effect
- Activity (DNA [17]): 0.32 to 1.3 nm
- Activity (DNA [20]): Active
- inhibition (DNA [21]): Dose-dependent effect
- Activity [22]: Dose-dependent effect
- Activity (DNA [23]): Active
Compound: CN(C)CCCNc1nc2cc([N+](=O)[O-])ccc2nc1NCc1ccc(C(F)(F)F)cc1
- inhibition (Staphylococcus aureus [1]): Active
- Activity (Staphylococcus aureus [2]): 79%
- Activity (Staphylococcus aureus [3]): 14.6%
- Activity (Staphylococcus aureus [5]): Dose-dependent effect
- Activity (Staphylococcus aureus [8]): 82.4%
- Activity (Staphylococcus aureus [12]): 81%
- Activity (Staphylococcus aureus [13]): 16.4%
- Activity (HEK293 [18]): Non-Toxic
- Activity (HEK293 [19]): Toxic
